From PubChem
An excerpt weighted towards active compounds, which were near 2.1% of everything screened.
Runt-CBFb FRET: inhibitors of RUNX1 Runt–CBFb binding, primary screen, biochemical, FRET, Cerulean-Runt, Venus-CBFb, uHTS | inhibition, % at 20 µM | Runt-related transcription factor 1 (Homo sapiens) + Core-binding factor subunit beta … | AID 1496, 2009 | 220,000 compounds, 0.46% hits | Cerulean-Runt/Venus-CBFb FRET ratio 530/480, 1 h;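 active = inhibition over about 50% at 20 µM in the single-dose screen, limit read from the data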;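 note: 0% = DMSO wells and 100% = excess unlabeled CBFb competitor control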
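System: Cerulean-labeled Runt domain protein | Quantity: 100 nM of each labeled protein | Schedule: 1 h compound exposure, room temperature | Detection: Fluorescence energy transfer, 422 nm excitation, 530/480 nm emission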
RanGTP-Imp inh: inhibitors of RanGTP-importin-beta interaction, primary screen, biochemical, FRET, CFP-Ran, YFP-importin-beta, homogeneous. Ran GTPase (GTP-bound) - importin-beta complex. cell-free CFP-Ran/YFP-importin-beta FRET ratio. inhibition, % (concentration not given with the values). 300,000 compounds, 1.1% hits;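 active = more than half of the replicate wells show a fall in the fluorescence ratio signal beyond about 16%, limit read from the data, passing the limit was not always enough; inconclusive = exactly half of the replicate wells pass the set limit; inactive = fewer than half of replicates pass the limit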;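 note: 0% = DMSO wells and 100% = Ran loaded with GDP instead of GTP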
p-CIP stab down: p/CIP-EGFP fusion destabilizers, primary screen, fluorescence, F442A cells; AID 1984, 2009; 16 h; 290,000 compounds, 0.01% hits; Q05BA5; decrease of EGFP signal, % at 10 µM;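 active = EGFP signal decrease of at least 30% at 10 µM or well 3 SD below plate mean, unless failing retest; inactive = the rest, including hits failing retest or dose response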
Pemphigus Ab inh: inhibitors of pemphigus antibody binding to DSG3, primary screen, biochemical, bead-based, flow cytometry, scFv-GFP. Desmoglein-3 (Homo sapiens), P32926. DSG3-coupled beads, scFv-anti-DSG3-GFP binding; active compounds read low. binding (percent of control), % at 10 µM. 310,000 compounds, 0.48% hits;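 active = binding more than 3 SD below its plate's average and above zero; inconclusive = below that plate limit but binding exactly zero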;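 note: hits lower antibody fragment binding to DSG3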
Hck-Nef inh: inhibitors of Nef-activated human Hck kinase, primary screen, biochemical, Z-Lyte FRET, 384-well, Hck-YEEI. inhibition, % at 20 µM. Recombinant Hck-YEEI plus Nef, Z-Lyte FRET kinase assay. Tyrosine-protein kinase HCK (Homo sapiens), P08631. AID 463187, 2010. 220,000 compounds, 0.68% hits;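 active = Hck-Nef kinase inhibition above about 50%, limit read from the data; inactive = inhibition below that limit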;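 note: 0% = DMSO with Hck plus Nef and 100% = Hck alone without Nef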
Target sequence (P08631 whole entry, looked up): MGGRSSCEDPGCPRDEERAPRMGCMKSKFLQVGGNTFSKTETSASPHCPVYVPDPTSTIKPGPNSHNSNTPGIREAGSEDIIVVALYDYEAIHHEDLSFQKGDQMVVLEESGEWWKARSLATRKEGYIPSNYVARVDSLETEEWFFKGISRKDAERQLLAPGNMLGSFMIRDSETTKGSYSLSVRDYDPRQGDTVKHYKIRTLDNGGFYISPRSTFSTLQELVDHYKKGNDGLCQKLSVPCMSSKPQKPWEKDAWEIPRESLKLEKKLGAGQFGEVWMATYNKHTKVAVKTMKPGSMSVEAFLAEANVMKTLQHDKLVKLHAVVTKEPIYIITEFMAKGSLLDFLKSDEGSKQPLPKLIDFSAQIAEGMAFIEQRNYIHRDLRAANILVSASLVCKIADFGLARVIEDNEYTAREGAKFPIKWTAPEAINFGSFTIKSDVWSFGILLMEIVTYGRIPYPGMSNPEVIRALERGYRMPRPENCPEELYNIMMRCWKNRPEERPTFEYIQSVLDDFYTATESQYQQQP
Runt-SMMHC FRET: inhibitors of RUNX1 Runt–CBFb-SMMHC binding, primary screen, biochemical, FRET, Cerulean-Runt, Venus-CBFb-SMMHC, uHTS | Cerulean-Runt/Venus-CBFb-SMMHC FRET ratio 530/480, 1 h | inhibition, % at 20 µM | 220,000 compounds, 0.74% hits | AID 1434, 2008;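 active = mean inhibition across duplicate retests at 20 µM reaching about 50%, limit read from the data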;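 note: 0% = DMSO wells and 100% = wells with excess untagged CBFb-SMMHC; inhibitors lower the FRET ratio by blocking Runt binding to CBFb-SMMHC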
The depositor's hits bear a star; ? = inconclusive; nt = no result given.

SMILES	Runt-CBFb FRET	RanGTP-Imp inh	p-CIP stab down	Pemphigus Ab inh	Hck-Nef inh	Runt-SMMHC FRET
CN1C(=O)/C(=C2/C=Cc3ccccc3N2CCCS(=O)(=O)O)SC1=S	-2.4	-5.6	-12.7	96.8	5.6	-2.1
Cc1cccc(OC(=O)NCCOC(=O)N(O)c2ccc(Cl)cc2)c1	0.7	-2.3	-7.2	-26.1*	0.4	2.1
COc1cc(CN(C)C(=O)C2CCN(S(=O)(=O)c3cccs3)CC2)ccc1OC(F)F	nt	nt	nt	99.0	nt	nt
O=C(Nc1ccccc1)c1ccc2nc(-c3ccco3)c(-c3ccco3)nc2c1	1.0	35.9*	-12.2	94.2	9.8	-31.1
OCCC1CN(Cc2c(F)cccc2Cl)CCN1C1CCCCC1 (configuration not stated)	0.2	4.4	0.7	100.5	25.3	-0.5
Cc1ccc(S(=O)(=O)c2cc3c(=O)n4cccc(C)c4nc3n(Cc3ccncc3)c2=N)cc1	nt	112.4*	-17.0	95.8	nt	nt
CCOC(=O)N/N=C/c1cn(CCCOc2ccccc2)c2ccccc12	-2.7	-1.4	-32.8	96.6	0.3	-0.3
Cc1ccc2c3c(cccc13)-c1ccccc1C2=O	19.2	63.7*	1.2	125.1	5.7	63.2*
O=C(NCc1ccco1)/C(=C/c1ccc(Br)cc1)NC(=O)c1ccco1	nt	23.0*	0.8	nt	nt	nt
CN1CCN(NC(=O)c2cc(Br)ccc2Cl)CC1	0.5	2.3	-9.4	103.8	-4.3	4.6
COc1ccc(C(=O)N(CC2CCCO2)C(C(=O)NCCC(C)C)c2ccc(C)cc2)cc1OC (configuration not stated)	-1.4	1.1	-7.7	87.0*	2.4	1.7
COc1cc(C=C(c2nc3ccccc3s2)c2nc3ccccc3s2)cc(OC)c1O	25.7	36.2*	-8.4	92.4	-0.9	1.5
O=C(CSc1n[nH]c(-c2ccco2)n1)Nc1ccccc1F	nt	-3.6	-3.7	nt	nt	nt
Cc1ccc(C(CC(=O)NCCCN(C)C)c2ccc(OC(C)C)cc2)cc1 (configuration not stated)	2.0	1.5	-8.4	95.8	-1.2	-0.5
CC(CCc1ccc(O)cc1)NCCc1ccc(O)c(O)c1 (configuration not stated)	nt	40.3*	nt	96.7	nt	nt
COc1ccc(S(=O)(=O)N(CC(=O)NCc2ccncc2)c2ccc(C)cc2)cc1OC	nt	-4.3	-0.3	101.2	nt	nt
O=C(NC(NNc1ccc([N+](=O)[O-])cc1)(C(F)(F)F)C(F)(F)F)c1ccc(F)cc1	-3.6	-4.3	-17.8	94.7	1.7	-2.1
CCOC(=O)C1(CCOc2ccccc2)CCN(CC(O)CO)CC1 (configuration not stated)	nt	0.2	-9.0	89.9*	nt	nt
CC(C)OC(=O)c1c2nc3ccccc3nc2n2c1[nH]c(=O)c1ccccc12	16.6	10.9	-4.4	nt	1.5	62.0*
COc1ccc(Cl)cc1NC(=O)COC(=O)c1c(-c2ccccc2)noc1C	nt	nt	nt	106.2	nt	nt
Cc1ccc(OCCC(=O)Nc2ccc(S(=O)(=O)Nc3cc(C)nc(C)n3)cc2)cc1	nt	19.5*	nt	94.0	nt	nt
COc1ccc(CCN(C)C(=O)C(CCSC)NC(=O)c2ccco2)cc1OC (configuration not stated)	nt	nt	nt	101.3	nt	nt
Cc1ccc(S(=O)(=O)N2CCN(C(=O)CCC(=O)NCc3ccc(F)cc3)CC2)cc1	-2.2	-0.9	-6.4	114.8	-5.6	0.2
CCOC(=O)N/N=C/c1cn(CCCOc2ccc(C)cc2)c2ccccc12	-1.4	-1.3	-18.3	-31.3*	0.9	-1.5
CNC(=O)c1ccc2cc(OC)c(OC)cc2c1	nt	nt	nt	101.6	nt	nt
SMILES	Runt-CBFb FRET	RanGTP-Imp inh	p-CIP stab down	Pemphigus Ab inh	Hck-Nef inh	Runt-SMMHC FRET
N#CC1=C(N)Oc2cc(N)ccc2C1c1ccc(F)cc1F (configuration not stated)	nt	124.7*	-4.9	114.0	nt	nt
N#CC1=C(N)SC(N)=C(C#N)C1Cc1ccccc1	21.9	61.9*	-14.9	144.5	1.3	48.7
O=C(NCc1ccccc1)c1ccc2nccnc2c1	-0.6	0.0	-4.8	96.4	-1.7	2.0
Cc1ccc2nc3c(cc2c1)c(NC(=O)C1CCCO1)nn3CC(C)C (configuration not stated)	41.1	70.6*	10.4	107.7	15.6	58.7*
CC1CCCCN1C(=O)c1cc2ccccc2cc1O (configuration not stated)	nt	-5.4	-9.0	116.9	nt	nt
CC1C=CCC2C(=O)N(c3ccc(OC(=O)c4cccs4)cc3)C(=O)C12 (configuration not stated)	-0.2	5.9	3.2	89.4	17.3	-1.0
O=c1[nH]c(C2CCN(S(=O)(=O)c3ccc(F)cc3)CC2)nc2c1nnn2Cc1ccc2c(c1)OCCO2	nt	19.3*	14.3	nt	nt	nt
COc1ccc(-c2[nH]c(-c3ccc(Cl)cc3)nc2SCC(=O)Nc2nccs2)cc1	-1.2	1.3	-10.7	72.5*	1.6	1.7
Cn1cccc1/C=C1\SC(=S)N(NC(=O)c2ccccc2O)C1=O	-20.8	2.9	-9.8	71.0	14.0	-43.7
COc1cc(OC)c(C2CC(=O)N3CN(c4ccccc4C)CSC3=C2C#N)cc1OC (configuration not stated)	40.7	-64.3	-10.1	nt	13.0	66.8*
CC(C)n1nc(C(=O)Oc2ccc(Cl)cc2)c2ccccc2c1=O	-0.4	3.8	-3.0	128.9	2.8	-7.4
O=C(Nc1cccc(-c2cccc(F)c2)c1)C1CCN(C2CCOCC2)CC1	nt	0.1	-8.6	106.6	nt	nt
CCC1OC2(C)OC(=N)C1(C#N)C(C#N)(C#N)C2c1ccccc1 (configuration not stated)	21.7	33.0*	-14.9	108.4	16.7	66.7
COc1ccc(CCNC(=O)c2cc3c(=O)n4ccccc4nc3n(CCN3CCOCC3)c2=N)cc1	nt	24.7*	-30.7	103.1	nt	nt
CCOc1ccc(-c2cc(CCCC(=O)Nc3cccc(OC)c3)no2)cc1	-1.5	26.6*	-1.3	96.2	-2.7	-1.9
Cc1ccc(NC(=O)CN2C(=O)/C(=C3\SC(=S)N(C4CCS(=O)(=O)C4)C3=O)c3ccccc32)cc1 (configuration not stated)	11.4	nt	-3.1	99.7	97.0*	7.6
COc1ccc2oc(=O)c(C(=O)N3CCN(C(=O)c4ccco4)CC3)cc2c1	nt	4.7	-2.3	106.4	nt	nt
CC(NC(=O)c1ccc(S(=O)(=O)NCc2ccco2)cc1)c1ccc(F)cc1 (configuration not stated)	nt	nt	nt	98.0	nt	nt
CC(=O)N1CCN(c2cc(-c3ccccc3)nc3cc(-c4cccc(Cl)c4)nn23)CC1	nt	nt	nt	106.0	nt	nt
Cc1cc(O)c(CN(C)C)c2c1C(=O)/C(=C/c1ccco1)O2	nt	-45.9	-8.4	100.5	nt	nt
COc1ccccc1CNC(=O)C1CCN(c2ncnc3c2nc2n3CCCCC2)CC1	nt	0.9	-10.2	103.9	nt	nt
